Data taken from ChEMBL document CHEMBL4715745, “Synthesis and biological evaluation of novel FK228 analogues as potential isoform selective HDAC inhibitors” (Eur J Med Chem, 2016).

Experiments:
[1] = target: Histone deacetylase 1 (Homo sapiens, UniProt Q13547); test: Inhibition of human HDAC1 expressed in 293T cells using Ac-KGLGK(Ac)-MCA as substrate incubated for 30 mins in presence of 0.1 mM DTT by fluorescence plate reader assay; parameters: species or system HEK293T
[2] = target: T1, Protein deacetylase HDAC6 (Mus musculus, UniProt Q9Z2V5); test: Inhibition of mouse HDAC6 expressed in 293T cells using Ac-KGLGK(Ac)-MCA as substrate incubated for 30 mins in presence of 0.1 mM DTT by fluorescence plate reader assay; parameters: species or system HEK293T
T1 sequence (Q9Z2V5 whole entry): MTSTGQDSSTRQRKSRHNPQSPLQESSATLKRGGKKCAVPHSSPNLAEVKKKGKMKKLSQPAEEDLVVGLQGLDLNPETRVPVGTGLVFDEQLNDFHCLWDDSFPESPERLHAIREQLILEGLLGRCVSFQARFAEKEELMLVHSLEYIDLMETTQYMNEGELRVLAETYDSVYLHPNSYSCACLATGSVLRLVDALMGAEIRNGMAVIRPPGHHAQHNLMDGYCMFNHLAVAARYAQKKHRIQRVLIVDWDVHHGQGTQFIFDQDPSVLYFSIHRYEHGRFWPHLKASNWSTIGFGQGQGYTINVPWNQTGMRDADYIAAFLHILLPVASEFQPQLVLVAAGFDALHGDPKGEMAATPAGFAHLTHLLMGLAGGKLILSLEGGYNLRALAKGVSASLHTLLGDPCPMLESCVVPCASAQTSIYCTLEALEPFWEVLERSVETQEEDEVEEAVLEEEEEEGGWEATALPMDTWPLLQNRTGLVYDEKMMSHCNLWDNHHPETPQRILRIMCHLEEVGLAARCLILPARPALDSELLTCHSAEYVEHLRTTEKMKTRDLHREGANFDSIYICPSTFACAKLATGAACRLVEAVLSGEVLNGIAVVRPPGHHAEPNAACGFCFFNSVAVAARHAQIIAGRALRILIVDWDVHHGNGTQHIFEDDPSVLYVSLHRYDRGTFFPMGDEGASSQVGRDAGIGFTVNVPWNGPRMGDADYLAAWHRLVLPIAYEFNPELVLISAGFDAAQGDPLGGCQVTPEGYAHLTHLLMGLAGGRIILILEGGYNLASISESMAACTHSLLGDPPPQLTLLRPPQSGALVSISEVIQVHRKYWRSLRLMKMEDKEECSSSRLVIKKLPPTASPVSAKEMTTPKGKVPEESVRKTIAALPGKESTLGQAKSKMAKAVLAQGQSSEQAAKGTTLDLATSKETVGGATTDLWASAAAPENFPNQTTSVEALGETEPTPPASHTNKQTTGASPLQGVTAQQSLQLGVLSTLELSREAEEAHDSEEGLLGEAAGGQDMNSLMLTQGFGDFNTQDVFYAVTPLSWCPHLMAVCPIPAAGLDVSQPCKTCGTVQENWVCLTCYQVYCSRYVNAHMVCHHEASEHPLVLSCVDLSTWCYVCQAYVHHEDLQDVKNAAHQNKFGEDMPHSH
How it was run: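 HDAC enzyme assay run in the presence of 0.1 mM dithiothreitol (DTT); IC₅₀ determined.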

[3] = Selectivity index, ratio of IC50 for mouse HDAC6 expressed in 293T cells to IC50 for human HDAC1 expressed in 293T cells using Ac-KGLGK(Ac)-MCA as substrate incubated for 30 mins in presence of 0.1 mM DTT by fluorescence plate reader assay; details: 0.5 h
How it was run: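 Ratio of HDAC6 IC₅₀ to HDAC1 IC₅₀, taken as selectivity for class I HDAC1 over class II HDAC6. Both enzyme assays were run in the presence of 0.1 mM DTT.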

[4] = Growth inhibition of human HBC4 cells measured after 48 hrs by sulforhodamine B assay; format: functional
How it was run: (§1)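 Panel of 39 human cancer cell lines tested at the Japanese Foundation for Cancer Research. Five concentrations per compound, spanning 10⁻¹¹–10⁻⁷ M, 10⁻¹⁰–10⁻⁶ M or 10⁻⁸–10⁻⁴ M, were used to build dose-response curves. GI₅₀ is the concentration giving 50% growth inhibition relative to control.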

[5] = Growth inhibition of human BSY1 cells measured after 48 hrs by sulforhodamine B assay; format: functional; details: BSY-1; how it was run: as §1
[6] = Growth inhibition of human HBC5 cells measured after 48 hrs by sulforhodamine B assay; format: functional; how it was run: as §1
[7] = tested on: MCF7; test: Growth inhibition of human MCF7 cells measured after 48 hrs by sulforhodamine B assay; format: functional; how it was run: as §1
[8] = tested on: MDA-MB-231; test: Growth inhibition of human MDA-MB-231 cells measured after 48 hrs by sulforhodamine B assay; format: functional; how it was run: as §1
[9] = tested on: U-251; test: Growth inhibition of human U-251 cells measured after 48 hrs by sulforhodamine B assay; format: functional; how it was run: as §1
[10] = tested on: SF-268; test: Growth inhibition of human SF-268 cells measured after 48 hrs by sulforhodamine B assay; format: functional; how it was run: as §1
[11] = tested on: SF-295; test: Growth inhibition of human SF-295 cells measured after 48 hrs by sulforhodamine B assay; format: functional; how it was run: as §1
[12] = tested on: SF-539; test: Growth inhibition of human SF-539 cells measured after 48 hrs by sulforhodamine B assay; format: functional; how it was run: as §1
[13] = tested on: SNB-75; test: Growth inhibition of human SNB-75 cells measured after 48 hrs by sulforhodamine B assay; format: functional; how it was run: as §1
[14] = tested on: SNB-78; test: Growth inhibition of human SNB-78 cells measured after 48 hrs by sulforhodamine B assay; format: functional; how it was run: as §1
[15] = tested on: HCC 2998; test: Growth inhibition of human HCC 2998 cells measured after 48 hrs by sulforhodamine B assay; format: functional; how it was run: as §1
[16] = tested on: KM12; test: Growth inhibition of human KM12 cells measured after 48 hrs by sulforhodamine B assay; format: functional; how it was run: as §1
[17] = tested on: HT-29; test: Growth inhibition of human HT-29 cells measured after 48 hrs by sulforhodamine B assay; format: functional; how it was run: as §1
[18] = tested on: HCT-15; test: Growth inhibition of human HCT-15 cells measured after 48 hrs by sulforhodamine B assay; format: functional; how it was run: as §1
[19] = tested on: HCT-116; test: Growth inhibition of human HCT-116 cells measured after 48 hrs by sulforhodamine B assay; format: functional; how it was run: as §1
[20] = tested on: NCI-H23; test: Growth inhibition of human NCI-H23 cells measured after 48 hrs by sulforhodamine B assay; format: functional; how it was run: as §1
[21] = tested on: NCI-H226; test: Growth inhibition of human NCI-H226 cells measured after 48 hrs by sulforhodamine B assay; format: functional; how it was run: as §1
[22] = tested on: NCI-H522; test: Growth inhibition of human NCI-H522 cells measured after 48 hrs by sulforhodamine B assay; format: functional; how it was run: as §1
[23] = tested on: NCI-H460; test: Growth inhibition of human NCI-H460 cells measured after 48 hrs by sulforhodamine B assay; format: functional; how it was run: as §1
[24] = tested on: A549; test: Growth inhibition of human A549 cells measured after 48 hrs by sulforhodamine B assay; format: functional; how it was run: as §1
[25] = tested on: DMS-273; test: Growth inhibition of human DMS-273 cells measured after 48 hrs by sulforhodamine B assay; format: functional; how it was run: as §1
[26] = tested on: DMS-114; test: Growth inhibition of human DMS-114 cells measured after 48 hrs by sulforhodamine B assay; format: functional; how it was run: as §1
[27] = tested on: LOX IMVI; test: Growth inhibition of human LOX IMVI cells measured after 48 hrs by sulforhodamine B assay; format: functional; how it was run: as §1
[28] = tested on: OVCAR-3; test: Growth inhibition of human OVCAR-3 cells measured after 48 hrs by sulforhodamine B assay; format: functional; how it was run: as §1
[29] = tested on: OVCAR-4; test: Growth inhibition of human OVCAR-4 cells measured after 48 hrs by sulforhodamine B assay; format: functional; how it was run: as §1
[30] = tested on: OVCAR-5; test: Growth inhibition of human OVCAR-5 cells measured after 48 hrs by sulforhodamine B assay; format: functional; how it was run: as §1
[31] = tested on: OVCAR-8; test: Growth inhibition of human OVCAR-8 cells measured after 48 hrs by sulforhodamine B assay; format: functional; how it was run: as §1
[32] = tested on: SK-OV-3; test: Growth inhibition of human SK-OV-3 cells measured after 48 hrs by sulforhodamine B assay; format: functional; how it was run: as §1
[33] = tested on: RXF 631; test: Growth inhibition of human RXF 631 cells measured after 48 hrs by sulforhodamine B assay; format: functional; how it was run: as §1
[34] = tested on: ACHN; test: Growth inhibition of human ACHN cells measured after 48 hrs by sulforhodamine B assay; format: functional; how it was run: as §1
[35] = tested on: St-4; test: Growth inhibition of human St-4 cells measured after 48 hrs by sulforhodamine B assay; format: functional; how it was run: as §1
[36] = tested on: MKN-1; test: Growth inhibition of human MKN-1 cells measured after 48 hrs by sulforhodamine B assay; format: functional; how it was run: as §1
[37] = tested on: MKN-7; test: Growth inhibition of human MKN-7 cells measured after 48 hrs by sulforhodamine B assay; format: functional; how it was run: as §1
[38] = tested on: MKN-28; test: Growth inhibition of human MKN-28 cells measured after 48 hrs by sulforhodamine B assay; format: functional; how it was run: as §1
[39] = tested on: MKN-45; test: Growth inhibition of human MKN-45 cells measured after 48 hrs by sulforhodamine B assay; format: functional; how it was run: as §1
[40] = tested on: MKN-74; test: Growth inhibition of human MKN-74 cells measured after 48 hrs by sulforhodamine B assay; format: functional; how it was run: as §1
[41] = tested on: DU-145; test: Growth inhibition of human DU-145 cells measured after 48 hrs by sulforhodamine B assay; format: functional; how it was run: as §1
[42] = tested on: PC-3; test: Growth inhibition of human PC-3 cells measured after 48 hrs by sulforhodamine B assay; format: functional; how it was run: as §1

Chain of Histone deacetylase 1 (Q13547 whole entry): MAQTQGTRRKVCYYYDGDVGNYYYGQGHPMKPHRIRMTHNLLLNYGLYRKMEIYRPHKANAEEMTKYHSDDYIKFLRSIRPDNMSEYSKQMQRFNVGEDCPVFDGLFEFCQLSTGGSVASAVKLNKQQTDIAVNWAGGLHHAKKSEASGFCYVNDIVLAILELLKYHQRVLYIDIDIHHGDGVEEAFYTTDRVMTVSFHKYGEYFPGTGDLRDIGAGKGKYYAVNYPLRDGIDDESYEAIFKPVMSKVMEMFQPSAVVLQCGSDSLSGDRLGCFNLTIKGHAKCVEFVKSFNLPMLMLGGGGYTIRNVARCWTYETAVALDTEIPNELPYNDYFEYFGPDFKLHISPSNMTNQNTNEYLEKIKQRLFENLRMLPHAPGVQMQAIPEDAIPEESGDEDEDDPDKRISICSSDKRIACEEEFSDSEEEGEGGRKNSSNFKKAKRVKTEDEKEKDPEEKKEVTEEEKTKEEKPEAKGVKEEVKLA

SMILES: CC(C)[C@H]1NC(=O)C[C@H]2/C=C/CCSSC[C@@H](NC1=O)C(=O)NCC(=O)NCC(=O)O2
- IC50 [1]: 92.4 nM
- IC50 [2]: 1320 nM
- Ratio IC50 [3]: 14
- GI50 [4]: 13000 nM
- GI50 [5]: 18000 nM
- GI50 [6]: 39000 nM
- GI50 [7]: 33000 nM
- GI50 [8]: 9200 nM
- GI50 [9]: 17000 nM
- GI50 [10]: 12000 nM
- GI50 [11]: 40000 nM
- GI50 [12]: 3300 nM
- GI50 [13]: 950 nM
- GI50 [14]: 610 nM
- GI50 [15]: 13000 nM
- GI50 [16]: 12000 nM
- GI50 [17]: 2700 nM
- GI50 [18]: 100000 nM
- GI50 [19]: 2500 nM
- GI50 [20]: 36000 nM
- GI50 [21]: 61000 nM
- GI50 [22]: 680 nM
- GI50 [23]: 15000 nM
- GI50 [24]: 10000 nM
- GI50 [25]: 47000 nM
- GI50 [26]: 5200 nM
- GI50 [27]: 2900 nM
- GI50 [28]: 13000 nM
- GI50 [29]: 46000 nM
- GI50 [30]: 3100 nM
- GI50 [31]: 18000 nM
- GI50 [32]: 12000 nM
- GI50 [33]: 91000 nM
- GI50 [34]: 43000 nM
- GI50 [35]: 81000 nM
- GI50 [36]: 12000 nM
- GI50 [37]: 47000 nM
- GI50 [38]: 95000 nM
- GI50 [39]: 100000 nM
- GI50 [40]: 16000 nM
- GI50 [41]: 5400 nM
- GI50 [42]: 11000 nM

SMILES: CC(C)[C@H]1NC(=O)C[C@H]2/C=C/CCSSC[C@@H](NC1=O)C(=O)N[C@H](C)C(=O)NCC(=O)O2
- IC50 [1]: 2.1 nM
- IC50 [2]: 1010 nM
- Ratio IC50 [3]: 480
- GI50 [4]: 30 nM
- GI50 [5]: 36 nM
- GI50 [6]: 160 nM
- GI50 [7]: 37 nM
- GI50 [8]: 21 nM
- GI50 [9]: 19 nM
- GI50 [10]: 31 nM
- GI50 [11]: 71 nM
- GI50 [12]: 10 nM
- GI50 [13]: 10 nM
- GI50 [14]: 10 nM
- GI50 [15]: 14 nM
- GI50 [16]: 20 nM
- GI50 [17]: 13 nM
- GI50 [18]: 6700 nM
- GI50 [19]: 10 nM
- GI50 [20]: 31 nM
- GI50 [21]: 110 nM
- GI50 [22]: 10 nM
- GI50 [23]: 15 nM
- GI50 [24]: 15 nM
- GI50 [25]: 89 nM
- GI50 [26]: 17 nM
- GI50 [27]: 11 nM
- GI50 [28]: 22 nM
- GI50 [29]: 100 nM
- GI50 [30]: 14 nM
- GI50 [31]: 31 nM
- GI50 [32]: 19 nM
- GI50 [33]: 110 nM
- GI50 [34]: 270 nM
- GI50 [35]: 410 nM
- GI50 [36]: 36 nM
- GI50 [37]: 260 nM
- GI50 [38]: 440 nM
- GI50 [39]: 500 nM
- GI50 [40]: 35 nM
- GI50 [41]: 21 nM
- GI50 [42]: 70 nM
